Experimental findings from article PMC10464600 (ACS chemical biology, 2022) are described below.

pIC50: −log10 of the molar value. Bounds are passed on as bounds.

One data set can be described thus: Photophysical properties. Format: physicochemical. In short, it runs like this:
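Samples were diluted to 1 μM and scanned on a photon-counting fluorometer in a 10 x 4 mm cuvette at 25 °C, with excitation/emission spectra recorded in triplicate. Quantum yield was taken relative to a reference fluorophore standard. Extinction coefficient came from absorbance spectra (10 mm pathlength) at 10, 8, 6, 4 and 2 μM dilutions.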

A further data set deals with 1483 HNSCC cells. Put plainly: Cell imaging assay, fluorescence microscopy. Format: cell-based. In short, it runs like this:
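1483 HNSCC cells in HBSS/Tyrode's, grown to 50% confluency, given 200 nM probe for 0.25 h at 37 °C, washed three times, imaged (propidium iodide filter, 0.5 s exposure, gain 2) at 0.5 and 3 h post-addition. Intensity read at 586/607 nm. Triplicates; Welch-corrected unpaired t test, error as standard error.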

The test system of data set [1] is ROS in carrageenan-induced inflamed footpad. Put plainly: Chemiluminescence imaging of ROS in carrageenan-induced footpad inflammation. The conditions noted are these: luminol 5 mg/kg i.v. Format: in vivo, C57BL/6 mice.
The nature of data set [2]: In vivo pharmacokinetic assay, plasma concentration by LC-MS. The conditions noted are these: CD-1 mice, 10 mg/kg i.p.
Data set [3] concerns the target T1, COX-2 in 1483 HNSCC cells (Homo sapiens, UniProt P35354).
T1 sequence (P35354 18-604): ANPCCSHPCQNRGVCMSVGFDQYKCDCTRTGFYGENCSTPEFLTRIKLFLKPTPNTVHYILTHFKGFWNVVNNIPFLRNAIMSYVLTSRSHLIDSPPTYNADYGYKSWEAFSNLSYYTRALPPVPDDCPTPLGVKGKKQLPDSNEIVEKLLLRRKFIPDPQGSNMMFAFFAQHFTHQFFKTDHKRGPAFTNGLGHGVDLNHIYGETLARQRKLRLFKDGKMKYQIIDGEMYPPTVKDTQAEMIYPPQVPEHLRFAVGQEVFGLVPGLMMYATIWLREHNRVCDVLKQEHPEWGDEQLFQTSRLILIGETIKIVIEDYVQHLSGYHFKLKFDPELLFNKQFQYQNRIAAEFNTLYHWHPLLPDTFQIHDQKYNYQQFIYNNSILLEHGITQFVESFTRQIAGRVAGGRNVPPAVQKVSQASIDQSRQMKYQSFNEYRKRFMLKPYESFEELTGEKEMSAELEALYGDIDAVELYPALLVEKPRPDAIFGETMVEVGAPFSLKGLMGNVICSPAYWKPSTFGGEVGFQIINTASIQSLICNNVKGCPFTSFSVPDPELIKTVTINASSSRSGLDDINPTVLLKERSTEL
Put plainly: Cell-based COX-2 inhibition assay in intact 1483 HNSCC cells. The conditions noted are these: read-out: IC50, cellular COX-2 inhibition.

A further data set has as its target T2, mCOX-2 (Mus musculus, UniProt Q05769).
T2 sequence (Q05769 18-604): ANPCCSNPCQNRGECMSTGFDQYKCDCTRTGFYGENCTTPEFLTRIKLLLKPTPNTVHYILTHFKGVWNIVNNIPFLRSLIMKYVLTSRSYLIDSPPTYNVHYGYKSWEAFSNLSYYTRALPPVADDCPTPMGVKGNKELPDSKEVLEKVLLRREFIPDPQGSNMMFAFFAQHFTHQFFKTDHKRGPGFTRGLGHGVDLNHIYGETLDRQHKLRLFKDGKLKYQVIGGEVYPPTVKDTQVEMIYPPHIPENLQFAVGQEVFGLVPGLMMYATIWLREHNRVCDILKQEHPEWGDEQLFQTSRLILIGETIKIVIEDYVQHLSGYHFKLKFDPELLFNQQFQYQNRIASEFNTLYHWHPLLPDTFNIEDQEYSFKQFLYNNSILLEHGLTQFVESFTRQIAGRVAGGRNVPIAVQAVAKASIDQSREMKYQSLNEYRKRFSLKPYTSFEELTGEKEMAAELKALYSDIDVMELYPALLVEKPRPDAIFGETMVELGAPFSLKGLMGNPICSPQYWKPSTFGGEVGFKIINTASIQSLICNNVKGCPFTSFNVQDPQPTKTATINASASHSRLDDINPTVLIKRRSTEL
Put plainly: Purified COX-2 isozyme inhibition, TLC assay with [1-14C]arachidonic acid. It is filed as biochemical. The conditions noted are these: read-out: IC50, inhibition of COX-2, 14C-arachidonic acid substrate.

In data set [4] the test system is COX-2 and ROS in carrageenan-induced inflamed footpad. Nature of the data set: Fluorescence imaging of carrageenan-induced footpad inflammation. Format: in vivo, C57BL/6 mice.
The mark [5] stands for this setting: 200 nM, 1483 HNSCC cells, after washout.

Regarding `COc1ccc2c(c1)c(CC(=O)NCCCCNC(=O)c1ccc(C3=c4cc5c6c(c4Oc4c3cc3c7c4CCCN7CCC3)CCC[N+]=6CCC5)c(C(=O)O)c1)c(C)n2C(=O)c1ccc(Cl)cc1` [FA, fluorocoxib A, reference compound], in “Photophysical properties” (at 579 nm), the “extinction coefficient (ε)” value was 45 mM⁻¹ cm⁻¹. Moreover, the “quantum yield (Φfl)” value in the data set “Photophysical properties” (at 602 nm, FA used as standard for comparison) is reported as 0.93.

For the compound `Cc1ccc(-c2cc(C(F)(F)F)nn2-c2ccc(S(N)(=O)=O)cc2)cc1` [celecoxib, reference compound], in the data set on 1483 HNSCC cells (pretreatment before fluorocoxib Q-H), the “effect of preincubation on fluorocoxib Q-H labeling of 1483 HNSCC cells” value is “blocked”.

Take `Nc1cccc2c(=O)[nH][nH]c(=O)c12` [luminol]: the “fold luminescence, inflamed versus control footpads” value in data set [1] came to 12 fold. In addition, the “chemiluminescence emission in inflamed footpads (mean ± sd)” value in data set [1] (6 h after carrageenan, n = 8, p < 0.0004) was 1251.5 ± 94.9.

With fluorocoxib Q [FQ], in the data set “Photophysical properties” (at 586 nm), the “extinction coefficient (ε)” value was below 0.4 mM⁻¹ cm⁻¹. In “Photophysical properties” (at 607 nm), the “quantum yield (Φfl)” value is on record as below 0.19. Moreover, in the data set on 1483 HNSCC cells (setting [5]), the “cell fluorescence at 0.5 h post-addition” value is reported as “low fluorescence intensity” and the “cell fluorescence at 3 h post-addition” value is listed as “strong fluorescence”. Further, in data set [2], the plasma half-life result was “exceeds 24 h”. Further, in data set [3], the pIC50 (in general, −log10 of the IC50, conventionally taken in molar units) is 6.55. In addition, the pIC50 at mCOX-2 was 6.48. Moreover, the “fold increase in fluorescence, inflamed over non-inflamed footpads” value in data set [4] (5 mg/kg i.p., imaging 24 h post-injection, average) is 9 fold. Moreover, the “fluorescence in inflamed footpad (mean ± sd)” value in data set [4] (5 mg/kg i.p., imaging 24 h post-injection, n = 8, p < 0.001) is reported as 7.84x10^8 ± 1.25x10^8. For the same compound, the “background signal in non-inflamed footpad” value in data set [4] (wild-type C57BL/6 mice, FQ versus CF3-FA) is recorded as “extremely low background signal”.

With fluorocoxib Q-H [FQ-H], in “Photophysical properties” (at 586 nm), the “extinction coefficient (ε)” value is 44 mM⁻¹ cm⁻¹. The “quantum yield (Φfl)” value in the data set “Photophysical properties” (at 607 nm) was 0.90. Also, the “fluorescence labeling of 1483 HNSCC cells” value in the data set with 1483 HNSCC cells (fluorocoxib Q-H alone, after repetitive washing) is listed as “strong perinuclear fluorescence”. For the same compound, the values for the pIC50 (in data set [3]; on mCOX-2) were 6.59 and 6.62, respectively.
